Data from ChEMBL document CHEMBL4196166 (J Med Chem, 2018).
Active and inactive are the calls of the source.

Experiments:
[1] = target: Adenosine receptor A2a (Homo sapiens) (UniProt P29274); test: Displacement of [3H]ZM241385 from human wild type adenosine A2A receptor at 10 uM
Method in brief: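 Compounds tested at 10 µM for displacement of 2.5 nM [3H]ZM241385 from human wild-type A2A receptor. Total binding taken without inhibitor. Nonspecific binding defined with 100 µM NECA. At least three independent experiments, each in duplicate. Mean ± SEM.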

Plasma kallikrein = Plasma kallikrein (Homo sapiens, UniProt P03952); test: Inhibition of plasma kallikrein (unknown origin) at 10 nM to 33.3 uM after 30 mins by gel-based ABPP assay
Chain of Plasma kallikrein (P03952 20-390 limits assumed): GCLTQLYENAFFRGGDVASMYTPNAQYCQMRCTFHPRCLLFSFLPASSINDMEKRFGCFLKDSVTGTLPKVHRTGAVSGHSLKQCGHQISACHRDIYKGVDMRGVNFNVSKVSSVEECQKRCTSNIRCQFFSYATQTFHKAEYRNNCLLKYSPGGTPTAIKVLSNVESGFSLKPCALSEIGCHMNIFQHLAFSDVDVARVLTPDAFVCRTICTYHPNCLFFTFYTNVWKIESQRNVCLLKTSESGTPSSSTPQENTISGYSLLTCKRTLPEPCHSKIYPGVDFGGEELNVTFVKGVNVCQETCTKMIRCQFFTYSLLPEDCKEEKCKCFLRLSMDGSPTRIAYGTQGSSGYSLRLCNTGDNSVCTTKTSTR
Chain of Plasma kallikrein (P03952 391-638 limits assumed): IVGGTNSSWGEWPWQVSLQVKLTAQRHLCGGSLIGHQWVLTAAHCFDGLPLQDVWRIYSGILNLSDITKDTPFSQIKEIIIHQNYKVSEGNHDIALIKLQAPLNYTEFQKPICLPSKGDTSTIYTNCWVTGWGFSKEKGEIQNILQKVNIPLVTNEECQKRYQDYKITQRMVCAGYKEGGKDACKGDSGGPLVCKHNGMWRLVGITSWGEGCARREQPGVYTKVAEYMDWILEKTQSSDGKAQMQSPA

Trypsin = Trypsin (Homo sapiens, UniProt P07477+P07478+P35030); test: Inhibition of trypsin (unknown origin) at 10 nM to 33.3 uM after 30 mins by gel-based ABPP assay; assay type: protein assay
[2] = target: Complement C1s subcomponent (Homo sapiens) (UniProt P09871); test: Inhibition of C1S (unknown origin) at 10 nM to 33.3 uM after 30 mins by gel-based ABPP assay
Chain of Complement C1s subcomponent (Homo sapiens) (P09871 16-437 limits assumed): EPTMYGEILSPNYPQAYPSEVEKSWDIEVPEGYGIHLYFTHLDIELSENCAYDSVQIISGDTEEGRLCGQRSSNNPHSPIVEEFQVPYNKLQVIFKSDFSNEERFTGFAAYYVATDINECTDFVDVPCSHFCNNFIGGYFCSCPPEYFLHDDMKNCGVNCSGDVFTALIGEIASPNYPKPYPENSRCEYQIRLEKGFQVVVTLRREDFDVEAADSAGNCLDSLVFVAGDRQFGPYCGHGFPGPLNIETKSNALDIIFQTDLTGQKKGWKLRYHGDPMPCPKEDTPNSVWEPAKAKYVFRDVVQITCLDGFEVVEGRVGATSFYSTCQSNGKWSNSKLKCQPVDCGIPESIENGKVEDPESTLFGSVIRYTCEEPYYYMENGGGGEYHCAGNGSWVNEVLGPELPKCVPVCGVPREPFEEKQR
Chain of Complement C1s subcomponent (Homo sapiens) (P09871 438-688 limits assumed): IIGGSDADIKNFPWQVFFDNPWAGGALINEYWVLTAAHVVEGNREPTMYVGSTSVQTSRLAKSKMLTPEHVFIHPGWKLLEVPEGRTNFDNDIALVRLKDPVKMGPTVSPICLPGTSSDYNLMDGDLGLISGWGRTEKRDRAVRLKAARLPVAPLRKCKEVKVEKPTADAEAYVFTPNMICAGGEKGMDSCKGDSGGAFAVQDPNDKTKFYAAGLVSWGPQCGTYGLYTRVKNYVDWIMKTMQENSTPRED

Plasminogen = Plasminogen (Homo sapiens, UniProt P00747); test: Inhibition of plasmin (unknown origin) at 10 nM to 33.3 uM after 30 mins by gel-based ABPP assay
Chain of Plasminogen (P00747 97-580 limits assumed): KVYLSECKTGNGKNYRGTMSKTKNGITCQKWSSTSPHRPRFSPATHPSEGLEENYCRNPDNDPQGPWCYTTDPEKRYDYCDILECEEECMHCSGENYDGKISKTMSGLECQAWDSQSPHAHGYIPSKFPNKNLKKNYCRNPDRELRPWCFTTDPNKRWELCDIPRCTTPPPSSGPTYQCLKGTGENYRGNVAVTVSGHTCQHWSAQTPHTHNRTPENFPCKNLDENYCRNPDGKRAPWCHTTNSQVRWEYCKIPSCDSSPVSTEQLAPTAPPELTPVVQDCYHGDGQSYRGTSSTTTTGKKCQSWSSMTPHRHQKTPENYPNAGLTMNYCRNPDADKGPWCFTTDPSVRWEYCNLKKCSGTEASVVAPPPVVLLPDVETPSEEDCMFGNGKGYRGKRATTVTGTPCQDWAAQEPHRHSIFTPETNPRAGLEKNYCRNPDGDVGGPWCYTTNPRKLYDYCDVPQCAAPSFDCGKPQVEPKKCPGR
Chain of Plasminogen (P00747 581-810 limits assumed): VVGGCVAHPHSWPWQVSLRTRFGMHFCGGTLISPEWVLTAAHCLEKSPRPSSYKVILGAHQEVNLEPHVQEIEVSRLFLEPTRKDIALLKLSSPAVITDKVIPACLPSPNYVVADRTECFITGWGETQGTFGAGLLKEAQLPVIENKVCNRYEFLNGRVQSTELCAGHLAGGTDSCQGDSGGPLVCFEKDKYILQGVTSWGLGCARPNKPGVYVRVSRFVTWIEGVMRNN

[3] = target: Lysosomal Pro-X carboxypeptidase (Homo sapiens) (UniProt P42785); test: Inhibition of prolylcarboxypeptidase (unknown origin) at 10 nM to 33.3 uM after 30 mins by gel-based ABPP assay
Chain of Lysosomal Pro-X carboxypeptidase (Homo sapiens) (P42785 whole entry): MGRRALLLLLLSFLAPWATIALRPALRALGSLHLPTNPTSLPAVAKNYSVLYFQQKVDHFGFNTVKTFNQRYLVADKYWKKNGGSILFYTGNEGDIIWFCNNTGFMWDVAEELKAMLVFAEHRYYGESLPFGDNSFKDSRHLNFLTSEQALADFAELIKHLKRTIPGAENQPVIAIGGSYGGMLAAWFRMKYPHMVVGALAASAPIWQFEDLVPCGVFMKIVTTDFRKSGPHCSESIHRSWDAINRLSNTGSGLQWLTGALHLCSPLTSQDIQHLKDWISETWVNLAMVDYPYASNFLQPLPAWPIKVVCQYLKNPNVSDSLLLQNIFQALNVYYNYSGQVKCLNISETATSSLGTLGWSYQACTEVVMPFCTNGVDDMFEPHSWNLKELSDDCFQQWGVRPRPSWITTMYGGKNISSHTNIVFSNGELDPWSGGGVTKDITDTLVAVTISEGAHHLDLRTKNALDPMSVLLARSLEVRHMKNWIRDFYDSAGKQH

[4] = target: Transmembrane protease serine 11D (Homo sapiens) (UniProt O60235); test: Inhibition of transmembrane protease serine 11D (unknown origin) at 10 nM to 33.3 uM after 30 mins by gel-based ABPP assay
Chain of Transmembrane protease serine 11D (Homo sapiens) (O60235 1-186 limits assumed): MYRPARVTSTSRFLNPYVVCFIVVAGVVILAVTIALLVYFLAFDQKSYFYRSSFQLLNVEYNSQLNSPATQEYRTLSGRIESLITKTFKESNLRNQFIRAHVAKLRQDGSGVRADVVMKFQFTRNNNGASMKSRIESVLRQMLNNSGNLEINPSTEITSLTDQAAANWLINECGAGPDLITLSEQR
Chain of Transmembrane protease serine 11D (Homo sapiens) (O60235 187-418 limits assumed): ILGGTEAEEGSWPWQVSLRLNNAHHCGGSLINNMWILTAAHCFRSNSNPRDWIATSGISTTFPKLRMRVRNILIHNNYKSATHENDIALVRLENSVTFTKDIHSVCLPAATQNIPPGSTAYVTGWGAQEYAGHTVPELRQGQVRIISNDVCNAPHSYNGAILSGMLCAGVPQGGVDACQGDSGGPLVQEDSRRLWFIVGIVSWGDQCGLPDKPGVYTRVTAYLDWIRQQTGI

Homo sapiens = test: Antimetastatic activity against human PSC xenografted in BALB/c nu/nu mouse co-implanted with human AsPC1 cells assessed as reduction in metastasis lesions in liver at 10 mg/kg/day, ip measured after 28 days post first dose by haematoxylin and eosin staining-based microscopic analysis; assay type: functional, organism-based
Method in brief: (§1)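 Female athymic BALB/c nu/nu mice, 6–8 weeks old. 1×10^6 AsPC-1 and 1×10^6 human pancreatic stellate cells in 50 µL PBS injected into the pancreatic tail. Treatment randomized on day 7 (n = 4/group) for 4 weeks: 10 mg/kg/day ip in 50 mM sodium acetate pH 5.5/10% DMSO/1% Kolliphor HS-15, or gemcitabine 75 mg/kg by oral gavage twice weekly, or vehicle. At kill, liver scored for visible macrometastases, fixed in formalin, and 4 µm sections stained with H&E. Chi-square test.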

ASPC1 = test: Antimetastatic activity against human AsPC1 cells xenografted in BALB/c nu/nu mouse co-implanted with human PSC assessed as reduction in metastasis lesions in liver at 10 mg/kg/day, ip measured after 28 days post first dose by haematoxylin and eosin staining-based microscopic analysis; assay type: functional, organism-based; method in brief: as §1

Chain of Adenosine receptor A2a (Homo sapiens) (P29274 whole entry): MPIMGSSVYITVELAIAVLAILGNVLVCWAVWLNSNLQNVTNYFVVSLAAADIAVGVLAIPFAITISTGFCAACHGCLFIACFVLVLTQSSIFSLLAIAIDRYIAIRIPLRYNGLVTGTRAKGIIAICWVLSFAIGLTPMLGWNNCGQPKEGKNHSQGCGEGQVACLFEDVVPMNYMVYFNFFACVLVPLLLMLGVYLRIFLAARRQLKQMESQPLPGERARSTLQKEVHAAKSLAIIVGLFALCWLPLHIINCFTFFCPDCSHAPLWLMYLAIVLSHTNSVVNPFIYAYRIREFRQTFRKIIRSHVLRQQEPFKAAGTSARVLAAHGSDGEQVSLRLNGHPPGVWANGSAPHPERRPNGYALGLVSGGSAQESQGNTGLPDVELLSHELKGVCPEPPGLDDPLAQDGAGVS

N=C(N)NC(=O)c1nc(Cl)c(N2CCCCCC2)nc1N [N,N-HEXAMETHYLENEAMILORIDE]
active: inhibition [1]

N=C(N)NC(=O)c1nc(-c2cc3ccccc3o2)c(N2CCCCCC2)nc1N
active: inhibition (Plasma kallikrein) | inhibition (Trypsin)

COc1ncc(-c2nc(C(=O)NC(=N)N)c(N)nc2N2CCCCCC2)cn1
active: inhibition (Plasma kallikrein) | inhibition (Trypsin) | inhibition [2] | inhibition (Plasminogen) | inhibition [3] | inhibition [4] | Activity (Homo sapiens) | Activity (ASPC1)
